Measured values: article PMC3163034 (Digestive diseases and sciences, 2011)
Where a name gives a salt, the structure may show the parent alone.

How the values were obtained:
[1] = Blood pressure and heart rate by tail-cuff in DSS mice; assay type: in vivo; conditions: transanal treatment, compared to naive group
Procedure, shortened: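 Mice received DSS in drinking water for 7 days plus daily transanal test compound (100 or 10 mg/kg/day) suspended in ddH2O, 0.25 ml total, via blunt needle. Naive controls received transanal water only. Heart rate and blood pressure were taken by automated noninvasive tail-cuff on DSS day 6, 1 h before (Pre) and 2 h after (Post) transanal dosing. Data are mean ± SD.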

[2] = Plasma levels of orally administered AT1a antagonists in DSS-treated mice; assay type: in vivo; conditions: 10 mg/kg; for Cmax at 2 h: mouse, plasma, po
Procedure, shortened: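 Mice given DSS for 7 days received test compound orally at 10 mg/kg and were killed 2 h later. Plasma was collected by cardiac puncture, diluted tenfold in mobile phase, and quantified by LC-MS/MS on a C18 column (150 × 2.0 mm, 0.2 ml/min). Data are mean ± SD, n = 5.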

[3] = Ussing-chamber permeability across excised mouse intestinal segments; assay type: in vitro ADME, mice; conditions: for Peff, Colon (mean ± SD) / Peff, Small intestine (mean ± SD): 1 mg/ml mucosal side, pH 7.4, 37°C
Procedure, shortened: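 Freshly isolated jejunum and left-sided colon from naive and 7-day DSS-treated mice, mounted with 0.3 cm2 exposed area. Both sides held 5 ml Krebs buffer, pH 7.4, 37°C, gassed with 95% O2/5% CO2. Test compound added mucosally (final 1 mg/ml). Serosal samples taken every 20 min from 0 to 120 min, in triplicate, and measured by LC-MS/MS. Peff = (dC/dt)·V/(A·Co).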

[4] = Colonic mucosa and mesenteric blood flow by laser Doppler perfusion imaging; assay type: in vivo, mice; conditions: 7 days of DSS, transanal treatment, n = 6; for Colonic blood flow at the mucosal level: naive 1.91 ± 0.26, mean ± SD; for Mesenteric blood flow: naive 2.82 ± 0.23, mean ± SD
Procedure, shortened: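 After 7 days of DSS in drinking water, with daily transanal test compound (10 or 100 mg/kg/day) or water, and naive controls, mice (n = 6/group) were anesthetized just before harvest. Median laparotomy exposed the mesentery. A […] LDPI beam 12 cm above scanned the mesentery and 2 cm of distal colonic mucosa. Perfusion was normalized to total pixel area (mean ± SD).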

[5] = rats; cited from earlier work
[6] = Normal rat jejunum, Ussing chamber; cited from earlier work
[7] = 2 h after oral administration, DSS mice

plasma level compared to candesartan [2, 7] | plasma level compared to losartan [2, 7] | Cmax at 2 h [2] [ng/mL] | Peff, Colon (mean ± SD) ([3]; DSS-treated mice (7 days)) [×10⁻⁶ cm/s] | Peff, Small intestine (mean ± SD) ([3]; DSS-treated mice (7 days)) [×10⁻⁶ cm/s] | Peff, Colon (mean ± SD) ([3]; Normal (naive) mice) [×10⁻⁶ cm/s] | Peff, Small intestine (mean ± SD) ([3]; Normal (naive) mice) [×10⁻⁶ cm/s] | permeability coefficient compared to other AT1aR-antagonists ([3]; Ussing chamber, both naive- and DSS-treated specimens) | Colonic blood flow at the mucosal level [4] | Mesenteric blood flow [4] | Compound | Heart rate [1] | oral 50% effective dose (ED50, blood pressure lowering) [5] [mg/kg] | Peff, Small intestine [6] [×10⁻⁶ cm/s]
over tenfold lower | threefold lower | 37.8 ± 26.4 | 2.66 ± 0.96 | 1.52 ± 1.31 | 1.58 ± 1.24 | 1.37 ± 0.15 | threefold to sixfold lower | failed to change | failed to change | CCCCc1ncc(CO)n1Cc1ccc(-c2ccccc2-c2nn[nH]n2)cc1 [DCL, 2-butyl-1-[[2′-(2H-tetrazol-5-yl)[1,1′-biphenyl]-4-yl]methyl]-1H-imidazole-5-methanol] | not significantly different | > 100 | 
 |  |  |  |  |  |  |  |  |  | C[C@H](N[C@@H](CCc1ccccc1)C(=O)O)C(=O)N1CCC[C@H]1C(=O)O [Enalaprilat] |  |  | 6e+12
 |  | 569 ± 188 | 5.94 ± 4.41 | 3.85 ± 2.03 | 4.13 ± 3.04 | 7.85 ± 5.91 |  | 0.92 ± 0.20 | 1.56 ± 0.33 | CCOc1nc2cccc(C(=O)O)c2n1Cc1ccc(-c2ccccc2-c2nnn[nH]2)cc1 [candesartan, 2-ethoxy-1-[[2′-(2H-tetrazol-5-yl)[1,1′-biphenyl]-4-yl]methyl]-1H-benzimidazole-7-carboxylic acid] | did decline significantly |  | 
 |  | 117 ± 87 | 5.77 ± 3.37 | 5.24 ± 1.4 | 6.4 ± 5.6 | 4.21 ± 1.67 |  | 0.88 ± 0.32 | 1.97 ± 0.58 | CCCCc1nc(Cl)c(CO)n1Cc1ccc(-c2ccccc2-c2nn[nH]n2)cc1 [losartan, 2-butyl-4-chloro-1-[[2′-(2H-tetrazol-5-yl)[1,1′-biphenyl]-4-yl]methyl]-1H-imidazole-5-methanol, mono-potassium salt] | not significantly different | 0.59 | 
